According to ChEMBL document CHEMBL2331331 (J Med Chem, 2013):
The source made the active and inactive calls. The calls are words filed in the database; no cut-off is given here.

Assays:
[1] = Cmax in Sprague-Dawley rat at 10 mg/kg/day, po measured within 7 hrs; format: ADME, organism-based; parameters: dose 10 mg/kg/day, route oral; conditions: in vivo
Mus musculus = experiment: Toxicity in NOD-SCID mouse xenografted with FLT3-ITD-positive human MV4-11 cells assessed as body weight loss at 1 to 10 mg/kg/day, po administered 18 days measured every 3 days for 18 days; format: organism-based; parameters: route oral; conditions: in vivo, 432 h
How it was run: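 NOD-SCID mice, 5–6 weeks old, received 100 μL of MV4-11 cells sc (1 × 10⁸/mL in serum-free medium). At 300–500 mm³ tumors, mice were grouped (six per group) and gavaged once daily for 18 days at 1, 3 or 10 mg/kg/d. Vehicle was 12.5% castor oil, 12.5% ethanol and 75% water. Body weights were tracked; tumors were measured every 3 d.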

[2] = target: Vascular endothelial growth factor receptor 2 (Danio rerio) (UniProt Q5GIT4); experiment: Inhibition of VEGFR2 in transgenic zebrafish embryo assessed as inhibition of intersegmental vessels formation at 5 uM measured 33 hrs post fertilization by fluorescence microscopic analysis
How it was run: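 FLK-1:EGFP transgenic zebrafish embryos, 10 per well, exposed at 28.5 °C from 15 to 31 hpf to compound in fish water at 1.25, 2.5 or 5 μM (diluted from a 10 mmol/L DMSO stock); 0.3% DMSO as vehicle control. Embryos were imaged at 33 hpf, and ISVs above the yolk extension were scored for length. n = 11, mean ± SD, ANOVA.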

[3] = target: T1, Receptor-type tyrosine-protein kinase FLT3 (Homo sapiens, UniProt P36888); experiment: Inhibition of FLT3 phosphorylation in human MV4-11 cells after 20 hrs by Western blotting analysis; format: cell-based
T1 sequence (P36888 whole entry): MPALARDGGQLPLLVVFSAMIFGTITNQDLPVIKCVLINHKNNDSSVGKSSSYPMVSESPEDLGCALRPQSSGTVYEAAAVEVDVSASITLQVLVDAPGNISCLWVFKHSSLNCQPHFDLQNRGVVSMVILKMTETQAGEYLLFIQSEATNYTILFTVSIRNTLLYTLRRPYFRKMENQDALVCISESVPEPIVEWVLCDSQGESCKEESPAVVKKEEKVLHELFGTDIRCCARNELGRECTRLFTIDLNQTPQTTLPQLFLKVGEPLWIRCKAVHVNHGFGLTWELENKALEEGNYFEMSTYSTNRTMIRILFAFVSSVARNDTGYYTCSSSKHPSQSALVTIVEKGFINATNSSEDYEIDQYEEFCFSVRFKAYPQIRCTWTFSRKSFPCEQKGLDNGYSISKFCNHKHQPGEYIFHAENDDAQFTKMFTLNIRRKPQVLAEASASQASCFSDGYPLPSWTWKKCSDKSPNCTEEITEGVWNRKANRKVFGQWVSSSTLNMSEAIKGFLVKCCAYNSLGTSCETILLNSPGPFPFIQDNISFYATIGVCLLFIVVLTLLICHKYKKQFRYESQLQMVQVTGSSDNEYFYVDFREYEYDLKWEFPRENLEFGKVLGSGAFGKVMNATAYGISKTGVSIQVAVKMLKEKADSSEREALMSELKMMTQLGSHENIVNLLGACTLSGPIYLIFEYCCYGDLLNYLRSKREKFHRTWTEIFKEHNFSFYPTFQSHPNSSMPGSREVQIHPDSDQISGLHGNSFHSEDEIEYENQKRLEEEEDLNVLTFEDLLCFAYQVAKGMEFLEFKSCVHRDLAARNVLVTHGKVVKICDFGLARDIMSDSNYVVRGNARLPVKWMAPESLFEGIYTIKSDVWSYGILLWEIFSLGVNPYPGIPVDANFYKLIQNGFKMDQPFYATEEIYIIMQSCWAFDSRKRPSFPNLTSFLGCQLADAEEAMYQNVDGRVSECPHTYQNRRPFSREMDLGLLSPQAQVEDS

MV4-11 = experiment: Antitumor activity against human MV4-11 cells xenografted in mouse at 5 mg/kg/day, po after 18 days; format: functional, organism-based
How it was run: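 MV4-11 sc xenograft mice dosed daily by mouth once tumors reached about 400 mm³, three mice per group; tumor volume followed.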

[4] = Cytotoxicity against human SK cells assessed as growth inhibition after 72 hrs by MTT assay
SK-OV-3 = experiment: Cytotoxicity against human SKOV3 cells assessed as growth inhibition after 72 hrs by MTT assay; conditions: SK-OV-3, 72 h
A549 = experiment: Cytotoxicity against human A549 cells assessed as growth inhibition after 72 hrs by MTT assay; conditions: A549, 72 h
MCF7 = experiment: Cytotoxicity against human MCF7 cells assessed as growth inhibition after 72 hrs by MTT assay; conditions: MCF7, 72 h
[5] = Inhibition of ERK (unknown origin); parameters: species or system Homo sapiens
[6] = target: Serine/threonine-protein kinase PAK 4 (Homo sapiens, UniProt O96013); experiment: Inhibition of PAK4 (unknown origin)
How it was run: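 Single selected panel of recombinant human protein kinases, screened in vitro. The value reported is the IC50 against each kinase.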

[7] = target: Calcium/calmodulin-dependent protein kinase type IV (Homo sapiens, UniProt Q16566); experiment: Inhibition of CAMK4 (unknown origin)
[8] = target: Cyclin-dependent kinase 2 (Homo sapiens, UniProt P24941); experiment: Inhibition of CDK2 (unknown origin)
[9] = target: Receptor tyrosine-protein kinase erbB-4 (Homo sapiens, UniProt Q15303); experiment: Inhibition of ERBB4 (unknown origin)
[10] = target: Serine/threonine-protein kinase pim-1 (Homo sapiens, UniProt P11309); experiment: Inhibition of Pim-1 (unknown origin)
[11] = target: Platelet-derived growth factor receptor alpha (Homo sapiens, UniProt P16234); experiment: Inhibition of PDGFRalpha (unknown origin)
[12] = target: Receptor-type tyrosine-protein kinase FLT3 (Homo sapiens, UniProt P36888, ITD); experiment: Binding affinity to FLT3-ITD mutant (unknown origin)
[13] = target: T1, Receptor-type tyrosine-protein kinase FLT3; experiment: Inhibition of FLT3 (unknown origin)
HeLa = experiment: Cytotoxicity against human HeLa cells assessed as growth inhibition after 72 hrs by MTT assay; format: functional, cell-based
How it was run: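 MTT viability assay with serial inhibitor dilutions for 72 h at 37 °C, then MTT for 2–4 h and OD read at 570 nm. Leukemia lines were seeded at (1–4) × 10⁴ cells/well and lysed with 20% acidified SDS. Adherent lines were seeded at (2–5) × 10³ cells/well, dosed after 24 h and dissolved in DMSO. Triplicate; mean ± SD.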

Chain of Receptor tyrosine-protein kinase erbB-4 (Q15303 whole entry): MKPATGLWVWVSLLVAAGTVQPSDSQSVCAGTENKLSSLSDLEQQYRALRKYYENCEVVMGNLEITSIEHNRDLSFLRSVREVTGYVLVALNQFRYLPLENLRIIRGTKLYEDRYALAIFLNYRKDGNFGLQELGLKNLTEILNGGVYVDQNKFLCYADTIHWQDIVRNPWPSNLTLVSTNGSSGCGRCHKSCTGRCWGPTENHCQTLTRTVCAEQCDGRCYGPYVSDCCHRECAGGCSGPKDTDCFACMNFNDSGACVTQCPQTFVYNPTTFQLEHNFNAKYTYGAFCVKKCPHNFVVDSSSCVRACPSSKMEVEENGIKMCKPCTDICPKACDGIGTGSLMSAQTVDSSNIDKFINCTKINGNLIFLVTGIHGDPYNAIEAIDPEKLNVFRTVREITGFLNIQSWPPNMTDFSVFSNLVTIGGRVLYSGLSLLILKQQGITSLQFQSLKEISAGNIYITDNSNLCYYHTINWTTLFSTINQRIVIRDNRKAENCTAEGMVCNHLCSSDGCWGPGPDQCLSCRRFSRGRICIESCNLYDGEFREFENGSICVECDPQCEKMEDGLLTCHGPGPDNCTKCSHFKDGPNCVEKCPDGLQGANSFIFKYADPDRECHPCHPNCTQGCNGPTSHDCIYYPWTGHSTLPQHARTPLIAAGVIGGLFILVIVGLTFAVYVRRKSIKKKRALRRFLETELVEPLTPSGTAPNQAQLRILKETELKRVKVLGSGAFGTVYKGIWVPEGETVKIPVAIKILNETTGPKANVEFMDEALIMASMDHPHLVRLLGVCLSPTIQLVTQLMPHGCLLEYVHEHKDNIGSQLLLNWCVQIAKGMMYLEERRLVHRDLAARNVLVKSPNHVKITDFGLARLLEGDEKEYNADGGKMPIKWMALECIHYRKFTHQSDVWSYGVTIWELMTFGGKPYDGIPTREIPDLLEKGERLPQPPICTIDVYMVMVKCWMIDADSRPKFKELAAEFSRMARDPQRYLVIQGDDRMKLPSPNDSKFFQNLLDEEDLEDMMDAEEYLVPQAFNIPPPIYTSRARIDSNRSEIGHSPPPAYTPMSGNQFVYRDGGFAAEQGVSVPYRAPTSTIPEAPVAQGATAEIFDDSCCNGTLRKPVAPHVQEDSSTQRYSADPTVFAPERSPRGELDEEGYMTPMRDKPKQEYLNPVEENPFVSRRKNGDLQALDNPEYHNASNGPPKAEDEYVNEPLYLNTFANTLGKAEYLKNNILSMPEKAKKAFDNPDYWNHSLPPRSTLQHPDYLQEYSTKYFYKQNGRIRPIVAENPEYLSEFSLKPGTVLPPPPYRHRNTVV
Chain of Serine/threonine-protein kinase PAK 4 (O96013 whole entry): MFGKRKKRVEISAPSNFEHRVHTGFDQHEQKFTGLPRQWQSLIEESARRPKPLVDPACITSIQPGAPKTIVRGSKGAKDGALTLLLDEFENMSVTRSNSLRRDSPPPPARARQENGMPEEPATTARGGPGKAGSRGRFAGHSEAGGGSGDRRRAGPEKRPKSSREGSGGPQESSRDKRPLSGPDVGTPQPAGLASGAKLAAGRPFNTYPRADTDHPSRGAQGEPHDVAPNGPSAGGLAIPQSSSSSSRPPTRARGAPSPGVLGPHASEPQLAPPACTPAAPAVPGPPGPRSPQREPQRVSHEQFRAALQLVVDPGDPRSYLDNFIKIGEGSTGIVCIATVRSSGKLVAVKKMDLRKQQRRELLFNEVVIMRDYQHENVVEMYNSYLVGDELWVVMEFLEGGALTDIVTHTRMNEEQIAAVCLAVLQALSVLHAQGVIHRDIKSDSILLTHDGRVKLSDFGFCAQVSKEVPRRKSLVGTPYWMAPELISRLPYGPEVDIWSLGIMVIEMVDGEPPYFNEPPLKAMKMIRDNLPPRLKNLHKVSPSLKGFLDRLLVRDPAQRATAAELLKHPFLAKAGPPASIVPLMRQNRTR
Chain of Vascular endothelial growth factor receptor 2 (Danio rerio) (Q5GIT4 whole entry): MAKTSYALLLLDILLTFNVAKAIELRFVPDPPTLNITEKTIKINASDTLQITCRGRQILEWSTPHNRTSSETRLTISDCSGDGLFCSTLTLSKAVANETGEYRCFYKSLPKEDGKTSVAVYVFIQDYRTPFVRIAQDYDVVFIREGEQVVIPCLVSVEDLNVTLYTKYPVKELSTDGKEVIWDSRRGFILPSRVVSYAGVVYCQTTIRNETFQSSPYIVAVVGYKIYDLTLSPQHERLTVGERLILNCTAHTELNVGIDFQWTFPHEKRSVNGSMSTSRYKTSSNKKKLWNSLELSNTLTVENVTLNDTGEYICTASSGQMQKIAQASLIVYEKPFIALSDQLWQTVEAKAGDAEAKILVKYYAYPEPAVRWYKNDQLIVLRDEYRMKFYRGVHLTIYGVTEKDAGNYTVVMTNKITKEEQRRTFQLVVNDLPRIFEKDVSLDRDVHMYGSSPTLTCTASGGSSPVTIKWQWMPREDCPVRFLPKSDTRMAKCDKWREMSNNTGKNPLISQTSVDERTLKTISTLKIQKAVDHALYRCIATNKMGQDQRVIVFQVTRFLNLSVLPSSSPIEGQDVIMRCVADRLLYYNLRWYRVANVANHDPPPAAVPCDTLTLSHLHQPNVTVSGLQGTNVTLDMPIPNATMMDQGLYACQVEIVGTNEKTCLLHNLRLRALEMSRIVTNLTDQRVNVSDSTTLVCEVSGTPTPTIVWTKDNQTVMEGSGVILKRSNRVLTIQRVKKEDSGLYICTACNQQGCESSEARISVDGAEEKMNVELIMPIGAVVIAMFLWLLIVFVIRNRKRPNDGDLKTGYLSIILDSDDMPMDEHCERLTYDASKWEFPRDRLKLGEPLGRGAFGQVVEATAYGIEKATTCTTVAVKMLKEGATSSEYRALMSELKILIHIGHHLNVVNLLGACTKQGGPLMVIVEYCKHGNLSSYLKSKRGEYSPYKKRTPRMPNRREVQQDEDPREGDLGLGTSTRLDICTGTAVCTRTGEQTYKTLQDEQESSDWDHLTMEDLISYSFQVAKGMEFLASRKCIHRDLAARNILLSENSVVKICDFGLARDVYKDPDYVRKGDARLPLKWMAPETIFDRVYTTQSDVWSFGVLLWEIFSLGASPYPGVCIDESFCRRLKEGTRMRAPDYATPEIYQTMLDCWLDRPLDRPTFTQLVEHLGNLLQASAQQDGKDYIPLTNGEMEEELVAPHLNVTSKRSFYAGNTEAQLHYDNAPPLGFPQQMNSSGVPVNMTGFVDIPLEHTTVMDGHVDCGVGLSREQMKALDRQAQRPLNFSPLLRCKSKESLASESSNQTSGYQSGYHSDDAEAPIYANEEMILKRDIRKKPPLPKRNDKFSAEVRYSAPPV
Chain of Calcium/calmodulin-dependent protein kinase type IV (Q16566 whole entry): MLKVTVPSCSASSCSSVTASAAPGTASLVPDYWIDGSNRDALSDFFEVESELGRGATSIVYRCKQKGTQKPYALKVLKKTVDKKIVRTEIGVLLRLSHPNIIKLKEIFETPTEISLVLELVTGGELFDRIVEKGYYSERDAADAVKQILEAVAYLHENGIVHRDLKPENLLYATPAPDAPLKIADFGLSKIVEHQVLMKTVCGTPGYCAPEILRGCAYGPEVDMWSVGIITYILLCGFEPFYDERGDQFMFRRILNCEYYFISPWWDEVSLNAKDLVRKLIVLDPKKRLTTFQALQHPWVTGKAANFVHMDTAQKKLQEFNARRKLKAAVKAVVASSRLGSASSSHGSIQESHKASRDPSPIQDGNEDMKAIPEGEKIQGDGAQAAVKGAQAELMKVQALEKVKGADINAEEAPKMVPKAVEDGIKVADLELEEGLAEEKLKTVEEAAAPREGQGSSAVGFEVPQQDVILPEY
Chain of Serine/threonine-protein kinase pim-1 (P11309 whole entry): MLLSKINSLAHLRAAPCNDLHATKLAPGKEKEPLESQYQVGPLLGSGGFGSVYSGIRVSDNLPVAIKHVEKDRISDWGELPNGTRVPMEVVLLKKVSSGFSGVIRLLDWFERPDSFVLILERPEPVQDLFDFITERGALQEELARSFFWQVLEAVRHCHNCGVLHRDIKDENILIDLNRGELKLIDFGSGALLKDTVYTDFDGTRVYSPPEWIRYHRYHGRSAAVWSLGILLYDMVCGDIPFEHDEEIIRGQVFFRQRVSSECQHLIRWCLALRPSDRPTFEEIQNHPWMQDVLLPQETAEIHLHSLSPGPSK

Cmax [1]: 15.1 µg/mL
inhibition [2]: Active
IC50 [3]: 0.003 µM
IC50 [5]: > 10 µM
IC50 [6]: > 10 µM
IC50 [7]: > 10 µM
IC50 [8]: > 10 µM
IC50 [9]: > 10 µM
IC50 [10]: > 10 µM
IC50 [11]: 0.223 µM
Kd [12]: 0.0043 µM
IC50 [13]: 0.039 µM
SMILES: O=C(Nc1ccc(Oc2ncnc3[nH]ncc23)cc1)Nc1ccc(Cl)c(C(F)(F)F)c1
Activity (Mus musculus): Non-toxic
Activity (MV4-11): Active
IC50 [4]: > 10 µM
IC50 (SK-OV-3): > 10 µM
IC50 (A549): > 10 µM
IC50 (MCF7): > 10 µM
IC50 (HeLa): > 10 µM
